Assay results reported in ChEMBL document CHEMBL5321226, “Structure-directed identification of pyridine-2-methylamine derivatives as MmpL3 inhibitors for use as antitubercular agents” (Eur J Med Chem, 2023).
≈ marks a conversion by molar mass, not a printed value.

Experiments:
[1] = Cytotoxicity against African green monkey Vero cells assessed as reduction in cell viability incubated for 72 hrs by alamar blue staining based fluorescence microplate reader analysis; type: toxicity; conditions: African green monkey (Chlorocebus sabaeus)
Method in brief: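 Vero cell cytotoxicity was read out by Alamar Blue (MABA) and expressed as IC50. Other details follow earlier reports.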

[2] = Metabolic stability in human liver microsomes assessed as parent compound remaining and mesured after 60 mins in absence of NADPH; type: ADME, Microsome; conditions: 1 h
[3] = Metabolic stability in human liver microsomes assessed as intrinsic clearance and mesured upto 60 mins in presence of NADPH; type: ADME, Microsome; conditions: 1 h
[4] = Metabolic stability in human liver microsomes assessed as parent compound remaining and mesured after 60 mins in presence of NADPH; type: ADME, Microsome; conditions: read-out: Stability
Method in brief: (§1)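 Compounds were incubated with human liver microsomes for 60 min, with or without NADPH cofactor. Substrate concentration after 60 min was normalized to the time-zero concentration to give % remaining. Half-life was derived from the incubations, and intrinsic clearance was calculated as CLint(mic) = 0.693/half-life/mg microsomal protein per mL.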

[5] = target: Voltage-gated inwardly rectifying potassium channel KCNH2 (Homo sapiens, UniProt Q12809); test: Inhibition of human ERG at 10 uM by patch-clamp electrophysiology assay; type: toxicity
Method in brief: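 hERG K+ channel current was measured by manual patch-clamp electrophysiology with the test compound at 10 μM. […] The inhibition rate is the average of three individual measurements.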

[6] = Metabolic stability in human liver microsomes assessed as half life and mesured upto 60 mins in presence of NADPH; type: ADME, Microsome; conditions: 1 h; method in brief: as §1
[7] = system: Mycobacterium tuberculosis; test: Antimycobacterial activity against drug susceptible Mycobacterium tuberculosis V4207 assessed as bacterial growth inhibition incubated for 7 to 14 days by MABA assay; type: functional; conditions: time 7-14 day
[8] = Mycobacterium tuberculosis, V4207, read-out: MIC90

Sequence of Voltage-gated inwardly rectifying potassium channel KCNH2 (Q12809 whole entry): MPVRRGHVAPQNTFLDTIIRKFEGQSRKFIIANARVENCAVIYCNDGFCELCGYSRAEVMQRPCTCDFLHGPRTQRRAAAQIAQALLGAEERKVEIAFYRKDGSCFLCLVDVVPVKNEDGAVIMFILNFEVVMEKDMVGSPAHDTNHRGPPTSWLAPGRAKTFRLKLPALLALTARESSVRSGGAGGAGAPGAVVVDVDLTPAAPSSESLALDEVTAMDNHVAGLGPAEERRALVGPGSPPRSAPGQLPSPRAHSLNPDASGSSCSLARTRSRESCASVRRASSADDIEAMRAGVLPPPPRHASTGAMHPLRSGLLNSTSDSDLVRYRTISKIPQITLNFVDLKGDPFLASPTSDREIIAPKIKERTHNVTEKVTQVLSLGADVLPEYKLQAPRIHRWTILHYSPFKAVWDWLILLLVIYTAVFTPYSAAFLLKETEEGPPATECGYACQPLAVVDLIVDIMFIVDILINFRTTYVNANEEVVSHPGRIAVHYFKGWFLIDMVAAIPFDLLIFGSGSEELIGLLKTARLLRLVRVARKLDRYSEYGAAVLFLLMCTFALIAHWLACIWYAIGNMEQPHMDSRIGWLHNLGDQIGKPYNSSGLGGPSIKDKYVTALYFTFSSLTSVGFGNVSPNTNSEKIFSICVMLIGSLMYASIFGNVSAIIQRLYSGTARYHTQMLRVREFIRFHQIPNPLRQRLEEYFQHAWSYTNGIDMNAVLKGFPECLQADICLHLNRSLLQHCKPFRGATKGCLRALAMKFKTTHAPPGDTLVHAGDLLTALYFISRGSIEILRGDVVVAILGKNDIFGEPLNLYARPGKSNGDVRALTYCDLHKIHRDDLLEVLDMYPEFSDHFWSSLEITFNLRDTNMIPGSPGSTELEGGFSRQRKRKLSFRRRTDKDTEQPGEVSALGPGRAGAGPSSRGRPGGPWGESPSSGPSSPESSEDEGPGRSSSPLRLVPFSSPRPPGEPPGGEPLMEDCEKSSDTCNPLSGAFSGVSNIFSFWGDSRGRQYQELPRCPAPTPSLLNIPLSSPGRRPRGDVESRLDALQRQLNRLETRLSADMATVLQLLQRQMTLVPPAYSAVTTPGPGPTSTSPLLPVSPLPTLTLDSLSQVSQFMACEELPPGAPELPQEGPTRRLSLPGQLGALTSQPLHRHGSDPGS

Compound `CC(C)c1ccc(-c2cncc(CN3CC[Si](C)(C)CC3)c2)cc1` has an IC50 at 72 h [1] of at least 32 µg/mL.
Work on `CC(C)c1ccc(-c2ccnc(CN3CCC4(CC3)OCCCO4)c2)cc1` yielded an IC50 at 72 h [1] of at least 32 µg/mL.
For `CC(C)c1ccc(-c2ccnc(CNC3CCCCCCC3)c2)cc1`, the IC50 at 72 h [1] was 16 µg/mL (≈ 47.5 µM).
`c1ccc(-c2ccc(-c3ccnc(CN4CCC5(CCCCC5)CC4)c3)cc2)cc1` gave an IC50 at 72 h [1] of at least 32 µg/mL.
`C[Si]1(C)CCN(Cc2cc(-c3ccc(C4CCCCC4)cc3)ccn2)CC1` showed an IC50 at 72 h [1] of at least 32 µg/mL.
For `c1ccc(-c2ccc(-c3ccnc(CN4CCC5(CCCC5)CC4)c3)cc2)cc1`, the IC50 at 72 h [1] was 16 µg/mL (≈ 41.8 µM), the Stability [2] was “Stable” and the CLH [3] was 28 µL/min/mg. The remaining at 1 h [4] was 43.1%, the “inhibition (INH)” value [5] was 52.7% and the t1/2 [6] was 49.5 min.
For `CC(C)Cc1ccc(-c2ccnc(CN3CC[Si](C)(C)CC3)c2)cc1`, the IC50 at 72 h [1] was at least 32 µg/mL.
With `c1cc(-c2ccc(-c3ccoc3)cc2)cc(CN2CCC3(CCCC3)CC2)n1` the Stability [2] was “Stable”, the CLH [3] was 758 µL/min/mg and the remaining at 1 h [4] was 0.2%. For the same compound, the t1/2 [6] was 1.8 min.
Work on `CC(C)Cc1ccc(-c2ccnc(CN3CCC(C)CC3)c2)cc1` yielded an IC50 at 72 h [1] of at least 32 µg/mL.
For `CC(C)c1ccc(-c2ccnc(CNC3CCCCCC3)c2)cc1`, the IC50 at 72 h [1] was 16 µg/mL (≈ 49.6 µM).
`CC(C)c1ccc(-c2ccnc(CNC34CC5CC(CC(C5)C3)C4)c2)cc1` showed an IC50 at 72 h [1] of 16 µg/mL (≈ 44.4 µM).
For `CC(C)(C)c1ccc(-c2ccnc(CN3CC[Si](C)(C)CC3)c2)cc1`, the IC50 at 72 h [1] was 16 µg/mL (≈ 45.4 µM).
Compound `Cc1ccc(-c2ccc(-c3ccnc(CN4CCC5(CCCC5)CC4)c3)cc2)cc1` has an IC50 at 72 h [1] of at least 32 µg/mL.
With `CC(C)c1ccc(-c2ccnc(CN3CCC4(CCCC4)CC3)c2)cc1` the Stability [2] was “Stable”, the CLH [3] was 122.9 µL/min/mg and the remaining at 1 h [4] was 1.5%. The t1/2 [6] was 11.3 min.
`Clc1ccc(-c2ccc(-c3ccnc(CN4CCC5(CCCC5)CC4)c3)cc2)cc1` showed an IC50 at 72 h [1] of at least 32 µg/mL.
With `CC(C)c1ccc(-c2nc(CN3CC[Si](C)(C)CC3)co2)cc1` the IC50 at 72 h [1] was at least 32 µg/mL.
`CC(C)c1ccc(-c2ccnc(CNC3C4CC5CC(C4)CC3C5)c2)cc1` (stereo not drawn) gave an IC50 at 72 h [1] of at least 32 µg/mL.
Compound `CC(C)c1ccc(-c2ccnc(CN3CC[Si](C)(C)CC3)c2)cc1` has an IC50 at 72 h [1] of at least 32 µg/mL.
`C[Si]1(C)CCN(Cc2cc(-c3ccc(-c4ccccc4)cc3)ccn2)CC1` showed an IC50 at 72 h [1] of at least 32 µg/mL.
For `O=C(O)Cc1ccccc1Nc1c(Cl)cccc1Cl` [DICLOFENAC], the Stability [2] was “Stable”.
Work on `NNC(=O)c1ccncc1` [ISONIAZID] yielded an MIC90 [7] of 0.04 µg/mL (≈ 0.292 µM).
In the case of `NC[C@H]1O[C@H](O[C@H]2[C@H](O)[C@@H](O[C@H]3O[C@H](CO)[C@@H](O)[C@H](N)[C@H]3O)[C@H](N)C[C@@H]2N)[C@H](O)[C@@H](O)[C@@H]1O` [KANAMYCIN], the MIC90 [7, 8] is reported as 2 µg/mL (≈ 4.13 µM).
In the case of `C[C@H]1COc2c(N3CCN(C)CC3)c(F)cc3c(=O)c(C(=O)O)cn1c23` [LEVOFLOXACIN ANHYDROUS], the MIC90 [7, 8] is reported as 0.125 µg/mL (≈ 0.346 µM).
In the case of `CC1COc2c(N3CCN(C)CC3)c(F)cc3c(=O)c(C(=O)O)cn1c23` (stereo not drawn) [OFLOXACIN], the MIC90 [7, 8] is reported as 0.5 µg/mL (≈ 1.38 µM).
`CO[C@H]1/C=C/O[C@@]2(C)Oc3c(C)c(O)c4c(O)c(c(/C=N/N5CCN(C)CC5)c(O)c4c3C2=O)NC(=O)/C(C)=C\C=C\[C@H](C)[C@H](O)[C@@H](C)[C@@H](O)[C@@H](C)[C@H](OC(C)=O)[C@@H]1C` [RIFAMPIN] showed an MIC90 [7, 8] of 0.063 µg/mL (≈ 0.0766 µM).
With `C[C@]12CC[C@H]3[C@@H](CCC4=CC(=O)CC[C@@]43C)[C@@H]1CC[C@@H]2O` [TESTOSTERONE] the Stability [2] was “Stable” and the remaining at 1 h [4] was 3.9%.
